Results as given in ChEMBL document CHEMBL4339200, “Structure-based Discovery of Phenyl (3-Phenylpyrrolidin-3-yl)sulfones as Selective, Orally Active RORγt Inverse Agonists” (ACS Med Chem Lett, 2019).

Assays:
[1] = target: T1, Nuclear receptor subfamily 1 group I member 2 (Homo sapiens, UniProt O75469); assay: Transactivation of PXR in human HepG2 cells; format: ADME, cell-based
T1 sequence (O75469 whole entry): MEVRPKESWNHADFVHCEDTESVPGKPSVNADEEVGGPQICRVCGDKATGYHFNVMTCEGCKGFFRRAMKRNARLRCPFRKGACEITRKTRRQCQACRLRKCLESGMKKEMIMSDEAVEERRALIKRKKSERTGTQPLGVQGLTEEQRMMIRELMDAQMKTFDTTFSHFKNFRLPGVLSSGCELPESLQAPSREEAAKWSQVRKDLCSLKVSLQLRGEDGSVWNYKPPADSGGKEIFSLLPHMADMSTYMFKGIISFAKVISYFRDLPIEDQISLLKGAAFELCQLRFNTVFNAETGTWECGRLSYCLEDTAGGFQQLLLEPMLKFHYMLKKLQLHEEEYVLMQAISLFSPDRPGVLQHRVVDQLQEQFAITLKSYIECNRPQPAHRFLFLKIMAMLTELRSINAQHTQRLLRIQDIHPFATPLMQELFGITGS

PXR (NR1I2) = target: T2, PXR (NR1I2) (Homo sapiens, UniProt O75469); assay: Transactivation of PXR in human HepG2 cells relative to rifampicin; format: ADME, cell-based; conditions: read-out: %max
T2 sequence (O75469 whole entry): T1 sequence (O75469 whole entry)

[2] = target: T3, Oxysterols receptor LXR-alpha (Homo sapiens, UniProt Q13133); assay: Agonist activity at LXRalpha (unknown origin) expressed in African green monkey CV1 cells; format: cell-based
T3 sequence (Q13133 whole entry): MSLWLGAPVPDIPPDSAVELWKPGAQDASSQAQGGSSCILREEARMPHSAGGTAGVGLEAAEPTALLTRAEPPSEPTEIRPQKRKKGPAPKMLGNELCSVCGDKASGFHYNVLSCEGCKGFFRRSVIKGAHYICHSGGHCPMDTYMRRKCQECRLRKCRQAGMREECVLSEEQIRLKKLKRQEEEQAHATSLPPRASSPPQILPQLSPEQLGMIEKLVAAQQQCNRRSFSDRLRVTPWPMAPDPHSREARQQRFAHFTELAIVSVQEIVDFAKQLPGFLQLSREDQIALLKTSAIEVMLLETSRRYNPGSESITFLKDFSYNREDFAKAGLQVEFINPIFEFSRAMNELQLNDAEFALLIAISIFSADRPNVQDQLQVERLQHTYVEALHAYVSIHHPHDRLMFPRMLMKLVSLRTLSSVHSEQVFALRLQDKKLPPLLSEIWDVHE

[3] = target: T4, Oxysterols receptor LXR-beta (Homo sapiens, UniProt P55055); assay: Agonist activity at LXRbeta (unknown origin) expressed in African green monkey CV1 cells; format: cell-based
T4 sequence (P55055 whole entry): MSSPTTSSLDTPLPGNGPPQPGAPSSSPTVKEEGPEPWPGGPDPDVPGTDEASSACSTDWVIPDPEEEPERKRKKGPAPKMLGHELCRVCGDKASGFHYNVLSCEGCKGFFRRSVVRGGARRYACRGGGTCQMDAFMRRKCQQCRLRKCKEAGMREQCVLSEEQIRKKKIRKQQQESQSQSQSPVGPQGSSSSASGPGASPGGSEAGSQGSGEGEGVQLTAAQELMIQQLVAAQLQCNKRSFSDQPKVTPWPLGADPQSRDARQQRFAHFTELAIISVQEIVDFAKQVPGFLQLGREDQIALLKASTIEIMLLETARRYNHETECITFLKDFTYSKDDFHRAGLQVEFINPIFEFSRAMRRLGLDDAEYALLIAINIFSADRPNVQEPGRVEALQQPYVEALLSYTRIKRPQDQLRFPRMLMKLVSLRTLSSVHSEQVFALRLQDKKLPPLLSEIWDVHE

[4] = Stability in mouse liver microsomes assessed as parent compound remaining after 10 mins; format: ADME, Microsome; conditions: read-out: Stability
How it was run: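 Rough stability screen: compound incubated with mouse liver microsomes for 10 min, reported as percentage of parent remaining.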

[5] = Protein binding in human plasma assessed as unbound fraction; format: ADME, cell-free
[6] = Protein binding in mouse plasma assessed as unbound fraction; format: ADME, cell-free
[7] = target: T5, Oxysterols receptor LXR-alpha (Homo sapiens) (UniProt Q13133); assay: Agonist activity at LXRalpha (unknown origin) expressed in African green monkey CV1 cells relative to T0901317; format: cell-based
T5 sequence (whole entry): T3 sequence (Q13133 whole entry)

[8] = Permeability in human Caco2 cells; format: ADME, cell-based; conditions: Caco-2, read-out: permeability
How it was run: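 Caco-2 monolayer permeability, reported as permeation coefficient in nm/s; an efflux ratio was also determined.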

[9] = target: T6, Oxysterols receptor LXR-beta (Homo sapiens) (UniProt P55055); assay: Agonist activity at LXRbeta (unknown origin) expressed in African green monkey CV1 cells relative to T0901317; format: cell-based
T6 sequence (whole entry): T4 sequence (P55055 whole entry)

SMILES | EC50 [1] [µM] | Emax (PXR (NR1I2)) [%] | EC50 [2] [µM] | EC50 [3] [µM] | remaining at 10 min [4] [%] | fraction unbound [5] | fraction unbound [6] | %max [7] [%] | Papp [8] [nm/s] | %max [9] [%]
CC(=O)N1CCC(c2ccc(C(O)(C(F)(F)F)C(F)(F)F)cc2)(S(=O)(=O)c2ccc(F)cc2)C1 (racemic) | 0.48 | 100 | > 7.5 | > 7.5 |  |  |  |  |  | 
CC(O)(c1ccc(C2(S(=O)(=O)c3ccc(F)cc3)CCCC2)cc1)C(F)(F)F (racemic) | 0.239 | 110 |  |  |  |  |  |  |  | 
Cc1cc(S(=O)(=O)[C@@]2(c3ccc(C(F)(C(F)(F)F)C(F)(F)F)cc3)CCN(C(=O)[C@H]3CC[C@H](C(=O)O)CC3)C2)ccc1F | > 22.8 | 40 | > 7.5 | > 7.5 | 84 | 0.017 | 0.029 |  |  | 
CCNC(=O)N1CCC(c2ccc(C(O)(C(F)(F)F)C(F)(F)F)cc2)(S(=O)(=O)c2ccc(F)cc2)C1 (racemic) |  |  | > 7.5 | > 7.5 |  |  |  |  |  | 
O=S(=O)(c1ccc(F)cc1)C1(c2ccc(C(O)(C(F)(F)F)C(F)(F)F)cc2)CCCC1 | 0.01 | 110 |  |  |  |  |  |  |  | 
O=S(=O)(c1ccc(F)cc1)[C@@]1(c2ccc(C(O)(C(F)(F)F)C(F)(F)F)cc2)CCNC1 | 0.434 | 110 | 2.92 | > 7.5 |  |  |  | 58 |  | 
CC(=O)N1CCC(C(=O)N2CC[C@](c3ccc(C(F)(C(F)(F)F)C(F)(F)F)cc3)(S(=O)(=O)c3ccc(F)cc3)C2)CC1 |  | 7 | > 7.5 | > 7.5 |  |  |  |  |  | 
O=C(C1CCCC1)N1CCC(c2ccc(C(O)(C(F)(F)F)C(F)(F)F)cc2)(S(=O)(=O)c2ccc(F)cc2)C1 (racemic) | 0.794 | 99 | > 7.5 | > 7.5 |  |  |  |  |  | 
CS(=O)(=O)N1CCC(C(=O)N2CC[C@](c3ccc(C(O)(C(F)(F)F)C(F)(F)F)cc3)(S(=O)(=O)c3ccc(F)cc3)C2)CC1 | > 2.47 | 89 | > 7.5 | > 7.5 |  |  |  |  |  | 
O=C(O)[C@H]1CC[C@H](C(=O)N2CC[C@](c3ccc(C(O)(C(F)(F)F)C(F)(F)F)cc3)(S(=O)(=O)c3ccc(F)cc3)C2)CC1 | > 50 | 11 | > 3.75 | > 7.5 |  |  |  |  | < 15 | 
NC(c1ccc(C2(S(=O)(=O)c3ccc(F)cc3)CCCC2)cc1)(C(F)(F)F)C(F)(F)F | 0.275 | 120 |  |  |  |  |  |  |  | 
CC(=O)N1CCN(C(=O)N2CC[C@](c3ccc(C(O)(C(F)(F)F)C(F)(F)F)cc3)(S(=O)(=O)c3ccc(F)cc3)C2)CC1 |  |  | > 7.5 | > 7.5 |  |  |  |  |  | 
CCc1ccc(S(=O)(=O)[C@@]2(c3ccc(C(F)(C(F)(F)F)C(F)(F)F)cc3)CCN(C(=O)[C@H]3CC[C@H](C(=O)O)CC3)C2)cc1 | > 50 | 3 | > 7.5 | > 7.5 | 100 |  |  |  |  | 
Cc1ccc(S(=O)(=O)[C@@]2(c3ccc(C(F)(C(F)(F)F)C(F)(F)F)cc3)CCN(C(=O)[C@H]3CC[C@H](C(=O)O)CC3)C2)cc1 | 12.6 | 29 | > 7.5 | > 7.5 | 85 | 0.013 | 0.026 |  |  | 
CC(=O)N1CCC(C(=O)N2CC[C@](c3ccc(C(O)(C(F)(F)F)C(F)(F)F)cc3)(S(=O)(=O)c3ccc(F)cc3)C2)CC1 |  |  | > 7.5 | > 7.5 |  |  |  |  |  | 
O=S(=O)(c1ccc(F)cc1)[C@]1(c2ccc(C(O)(C(F)(F)F)C(F)(F)F)cc2)CCNC1 | 0.52 | 110 | > 7.5 | > 7.5 |  |  |  |  |  | 

SMILES | EC50 [1] [µM] | Emax (PXR (NR1I2)) [%] | EC50 [2] [µM] | EC50 [3] [µM] | remaining at 10 min [4] [%] | fraction unbound [5] | fraction unbound [6] | %max [7] [%] | Papp [8] [nm/s] | %max [9] [%]
O=S(=O)(c1ccc(F)cc1)C1(c2ccc(C(F)(C(F)(F)F)C(F)(F)F)cc2)CCCC1 | 1.01 | 130 |  |  |  |  |  |  |  | 
COc1ccc(S(=O)(=O)[C@@]2(c3ccc(C(F)(C(F)(F)F)C(F)(F)F)cc3)CCN(C(=O)[C@H]3CC[C@H](C(=O)O)CC3)C2)cc1 | > 50 | 12 | > 7.5 | > 7.5 | 98 |  |  |  |  | 
O=S(=O)(c1ccc(F)cc1)C1(c2ccc(C(Cl)(C(F)(F)F)C(F)(F)F)cc2)CCCC1 | 0.229 | 110 |  |  |  |  |  |  |  | 
CC(=O)N1CCN(C(=O)N2CC[C@](c3ccc(C(F)(C(F)(F)F)C(F)(F)F)cc3)(S(=O)(=O)c3ccc(F)cc3)C2)CC1 |  | 10 | > 7.5 | > 7.5 | 68 |  |  |  |  | 
COC(=O)N1CCC(c2ccc(C(O)(C(F)(F)F)C(F)(F)F)cc2)(S(=O)(=O)c2ccc(F)cc2)C1 (racemic) |  |  | 0.408 | 1.9 |  |  |  | 62 |  | 39
O=C(O)C1CCN(C(=O)N2CC[C@](c3ccc(C(F)(C(F)(F)F)C(F)(F)F)cc3)(S(=O)(=O)c3ccc(F)cc3)C2)CC1 | > 46.1 | 23 | > 7.5 | > 7.5 | 88 |  |  |  |  | 
CCc1cc(S(=O)(=O)[C@@]2(c3ccc(C(F)(C(F)(F)F)C(F)(F)F)cc3)CCN(C(=O)[C@H]3CC[C@H](C(=O)O)CC3)C2)ccc1F | > 50 | 9 | > 7.5 | > 7.5 | 73 |  |  |  |  | 
O=C(O)[C@H]1CC[C@H](C(=O)N2CC[C@](c3ccc(C(F)(C(F)(F)F)C(F)(F)F)cc3)(S(=O)(=O)c3ccc(Cl)cc3)C2)CC1 | 6.44 | 22 | > 7.5 | > 7.5 | 100 |  |  |  |  | 
O=C(O)[C@H]1CC[C@H](C(=O)N2CC[C@](c3ccc(C(F)(C(F)(F)F)C(F)(F)F)cc3)(S(=O)(=O)c3ccc(F)c(C4CC4)c3)C2)CC1 | > 50 | 9 | > 7.5 | > 7.5 | 74 |  |  |  |  | 
CC(c1ccc(C2(S(=O)(=O)c3ccc(F)cc3)CCCC2)cc1)(C(F)(F)F)C(F)(F)F | 0.752 | 140 |  |  |  |  |  |  |  | 
CCC(O)(c1ccc(C2(S(=O)(=O)c3ccc(F)cc3)CCCC2)cc1)C(F)(F)F (racemic) | 0.048 | 110 |  |  |  |  |  |  |  | 
CS(=O)(=O)N1CCC(C(=O)N2CC[C@](c3ccc(C(F)(C(F)(F)F)C(F)(F)F)cc3)(S(=O)(=O)c3ccc(F)cc3)C2)CC1 | > 50 | 2 | > 7.5 | > 7.5 | 69 |  |  |  |  | 
O=C(O)[C@H]1CC[C@@H](C(=O)N2CC[C@](c3ccc(C(F)(C(F)(F)F)C(F)(F)F)cc3)(S(=O)(=O)c3ccc(F)cc3)C2)CC1 |  |  | > 7.5 | > 7.5 |  |  |  |  |  | 
O=C(O)[C@H]1CC[C@H](C(=O)N2CC[C@](c3ccc(C(F)(C(F)(F)F)C(F)(F)F)cc3)(S(=O)(=O)c3ccccc3)C2)CC1 | > 50 | 10 | > 7.5 | > 7.5 | 96 |  |  |  |  | 
CC(=O)N1CCN(C(=O)N2CC[C@@](c3ccc(C(O)(C(F)(F)F)C(F)(F)F)cc3)(S(=O)(=O)c3ccc(F)cc3)C2)CC1 |  |  | > 7.5 | > 7.5 |  |  |  |  |  | 
